Data: ChEMBL document CHEMBL1126020, “Potent non-6-fluoro-substituted quinolone antibacterials: synthesis and biological activity” (1992)
≈ marks a conversion by molar mass, not a printed value.

How the values were obtained:
Type in all cases: functional
Escherichia coli = experiment: In vitro antimicrobial activity against strain Escherichia coli 15119
Summary of the method: (§1)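 MICs by serial 2-fold broth dilution in nutrient broth. Inoculum adjusted to 10^6 CFU/mL, with compounds tested from 0.0005 to 250 μg/mL. Plates incubated 18 h at 37 °C. MIC taken as the lowest concentration preventing visible bacterial growth.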

Enterobacter cloacae = experiment: In vitro antimicrobial activity against strain Enterobacter cloacae 9656
Enterococcus faecalis = experiment: In vitro antimicrobial activity against strain Enterococcus faecalis 9809; summary of the method: as §1
Klebsiella pneumoniae = experiment: In vitro antimicrobial activity against strain Klebsiella pneumoniae 9664; summary of the method: as §1
Morganella morganii = experiment: In vitro antimicrobial activity against strain Morganella morganii 15153; summary of the method: as §1
Proteus mirabilis = experiment: In vitro antimicrobial activity against strain Proteus mirabilis 9900; summary of the method: as §1
Pseudomonas aeruginosa = experiment: In vitro antimicrobial activity against strain Pseudomonas aeruginosa 9843; summary of the method: as §1
Staphylococcus aureus = experiment: In vitro antimicrobial activity against strain Staphylococcus aureus 9537; summary of the method: as §1
Streptococcus pneumoniae = experiment: In vitro antimicrobial activity against strain Streptococcus pneumoniae 9585; summary of the method: as §1

SMILES | MIC (Escherichia coli) [µg/mL] | MIC (Enterobacter cloacae) [µg/mL] | MIC (Enterococcus faecalis) [µg/mL] | MIC (Klebsiella pneumoniae) [µg/mL] | MIC (Morganella morganii) [µg/mL] | MIC (Proteus mirabilis) [µg/mL] | MIC (Pseudomonas aeruginosa) [µg/mL] | MIC (Staphylococcus aureus) [µg/mL] | MIC (Streptococcus pneumoniae) [µg/mL]
NC1CCN(c2cc3c(cc2F)c(=O)c(C(=O)O)cn3C2CC2)C1 (stereo not given) | 0.004 (≈ 0.0121 µM) | 0.004 (≈ 0.0121 µM) | 0.25 (≈ 0.754 µM) | 0.03 (≈ 0.0905 µM) | 0.016 (≈ 0.0483 µM) | 0.03 (≈ 0.0905 µM) | 0.25 (≈ 0.754 µM) | 0.03 (≈ 0.0905 µM) | 0.13 (≈ 0.392 µM)
NC1CCN(c2c(F)cc3c(=O)c(C(=O)O)cn(C4CC4)c3c2F)C1 (stereo not given) | 0.008 (≈ 0.0229 µM) | 0.016 (≈ 0.0458 µM) | 2 (≈ 5.73 µM) | 0.03 (≈ 0.0859 µM) | 0.016 (≈ 0.0458 µM) | 0.016 (≈ 0.0458 µM) | 0.13 (≈ 0.372 µM) | 0.008 (≈ 0.0229 µM) | 0.03 (≈ 0.0859 µM)
NC1CCN(c2cc(F)c3c(=O)c(C(=O)O)cn(C4CC4)c3c2F)C1 (stereo not given) | 0.06 (≈ 0.172 µM) | 0.06 (≈ 0.172 µM) | 4 (≈ 11.5 µM) | 0.13 (≈ 0.372 µM) | 0.06 (≈ 0.172 µM) | 0.13 (≈ 0.372 µM) | 2 (≈ 5.73 µM) | 0.13 (≈ 0.372 µM) | 4 (≈ 11.5 µM)
NC1CCN(c2ccc3c(=O)c(C(=O)O)cn(C4CC4)c3c2)C1 (stereo not given) | 0.008 (≈ 0.0255 µM) | 0.13 (≈ 0.415 µM) | 4 (≈ 12.8 µM) | 0.06 (≈ 0.191 µM) | 0.13 (≈ 0.415 µM) | 0.13 (≈ 0.415 µM) | 0.5 (≈ 1.6 µM) | 0.25 (≈ 0.798 µM) | 2 (≈ 6.38 µM)
NC1CCN(c2cc(F)c3c(=O)c(C(=O)O)cn(C4CC4)c3c2)C1 (stereo not given) | 0.13 (≈ 0.392 µM) | 0.13 (≈ 0.392 µM) | 16 (≈ 48.3 µM) | 0.5 (≈ 1.51 µM) | 0.25 (≈ 0.754 µM) | 0.5 (≈ 1.51 µM) | 4 (≈ 12.1 µM) | 1 (≈ 3.02 µM) | 4 (≈ 12.1 µM)
NC1CCN(c2ccc3c(=O)c(C(=O)O)cn(C4CC4)c3c2F)C1 (stereo not given) | 0.008 (≈ 0.0241 µM) | 0.03 (≈ 0.0905 µM) | 0.25 (≈ 0.754 µM) | 0.016 (≈ 0.0483 µM) | 0.016 (≈ 0.0483 µM) | 0.03 (≈ 0.0905 µM) | 0.25 (≈ 0.754 µM) | 0.03 (≈ 0.0905 µM) | 0.5 (≈ 1.51 µM)
O=C(O)c1cn(C2CC2)c2cc(N3CCNCC3)c(F)cc2c1=O [CIPROFLOXACIN] | – | – | 0.5 (≈ 1.51 µM) | 0.06 (≈ 0.181 µM) | 0.08 (≈ 0.241 µM) | 0.008 (≈ 0.0241 µM) | – | 0.06 (≈ 0.181 µM) | 0.25 (≈ 0.754 µM)
